In ChEMBL document CHEMBL1649493, “Genetic and biochemical characterization of the first extended-spectrum CARB-type beta-lactamase, RTG-4, from Acinetobacter baumannii” (Antimicrob Agents Chemother, 2009):
Converted amounts (≈) assume the structure as drawn.

Key:
Acinetobacter baumannii [1] = assay: Antimicrobial activity against Acinetobacter baumannii CIP70.10 by […]; assay type: functional
Escherichia coli [2] = assay: Antibacterial activity against Escherichia coli TOP10 harboring beta-lactamase RTG4 gene by Etest method; assay type: functional
Summary of the method: (§1)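 MICs read by Etest on Mueller-Hinton agar plates incubated at 37°C. Recombinant E. coli TOP10 carried the cloned β-lactamase gene on plasmid pBK-CMV; the host strain alone was tested alongside.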

Acinetobacter baumannii [3] = assay: Antimicrobial activity against Acinetobacter baumannii CIP70.10 harboring beta-lactamase RTG4 gene by […]; assay type: functional
Escherichia coli [4] = assay: Antibacterial activity against Escherichia coli TOP10 harboring beta-lactamase RTG3 gene by Etest method; assay type: functional; summary of the method: as §1
Escherichia coli [5] = assay: Antibacterial activity against Escherichia coli TOP10 harboring recombinant plasmid RTG4-V49 by Etest method; assay type: functional
Acinetobacter baumannii [6] = assay: Antimicrobial activity against Acinetobacter baumannii CIP70.10 harboring beta-lactamase RTG3 gene by […]; assay type: functional
Acinetobacter baumannii [7] = assay: Antimicrobial activity against Acinetobacter baumannii by […]; assay type: functional
Summary of the method: (§2)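 MICs were determined by Etest on Mueller-Hinton agar at 37°C. Where indicated, clavulanic acid or tazobactam was added at 4 μg/ml.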

[8] = Activity of recombinant beta-lactamase RTG4 expressed in Escherichia coli TOP10 assessed as Ratio of Kcat to Km by nitrocefin hydrolysis assay relative to benzylpenicillin; set-up: scale not given: the % may be the effect or the level left
Escherichia coli [9] = assay: Antibacterial activity against Escherichia coli TOP10 harboring recombinant plasmid RTG4-S69 by Etest method; assay type: functional
Escherichia coli [10] = assay: Antibacterial activity against Escherichia coli TOP10 harboring recombinant plasmid RTG4-S69-V49 by Etest method; assay type: functional
[11] = Ratio of Kcat to Km for recombinant beta-lactamase RTG4 expressed in Escherichia coli TOP10 by nitrocefin hydrolysis assay
Escherichia coli [12] = assay: Antibacterial activity against Escherichia coli TOP10 harboring recombinant plasmid RTG4-S69 by Etest method in presence of 4 ug/ml beta-lactamase inhibitor clavulanic acid; assay type: functional
Summary of the method: (§3)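 MICs read by Etest on Mueller-Hinton agar at 37°C, with β-lactams combined with clavulanic acid at 4 μg/ml. The strains were E. coli TOP10 carrying the cloned RTG gene or the site-directed mutant plasmids (Thr69Ser, Ala49Val, or both).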

Acinetobacter baumannii [13] = assay: Antimicrobial activity against Acinetobacter baumannii CIP70.10 harboring beta-lactamase RTG4 gene by […] in presence of 4 ug/ml beta-lactamase inhibitor clavulanic acid; assay type: functional
Escherichia coli [14] = assay: Antibacterial activity against Escherichia coli TOP10 by Etest method in presence of 4 ug/ml beta-lactamase inhibitor clavulanic acid; assay type: functional
Summary of the method: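 MICs by Etest on Mueller-Hinton agar plates incubated at 37°C, with clavulanic acid at a fixed 4 μg/ml. The E. coli TOP10 host was tested with recombinant plasmids carrying the cloned HindIII fragment encoding RTG-4 or its site-directed variants (T69S, A49V).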

Escherichia coli [15] = assay: Antibacterial activity against Escherichia coli TOP10 harboring recombinant plasmid RTG4-V49 by Etest method in presence of 4 ug/ml beta-lactamase inhibitor clavulanic acid; assay type: functional; summary of the method: as §3
Escherichia coli [16] = assay: Antibacterial activity against Escherichia coli TOP10 by Etest method; assay type: functional; summary of the method: as §1
Acinetobacter baumannii [17] = assay: Antimicrobial activity against Acinetobacter baumannii CIP70.10 by […] in presence of 4 ug/ml beta-lactamase inhibitor clavulanic acid; assay type: functional; summary of the method: as §2
Escherichia coli [18] = assay: Antibacterial activity against Escherichia coli TOP10 harboring beta-lactamase RTG4 gene by Etest method in presence of 4 ug/ml beta-lactamase inhibitor clavulanic acid; assay type: functional; summary of the method: as §3
Escherichia coli [19] = assay: Antibacterial activity against Escherichia coli TOP10 harboring beta-lactamase RTG3 gene by Etest method in presence of 4 ug/ml beta-lactamase inhibitor clavulanic acid; assay type: functional; summary of the method: as §3
Acinetobacter baumannii [20] = assay: Antimicrobial activity against Acinetobacter baumannii by […] in presence of 4 ug/ml beta-lactamase inhibitor clavulanic acid; assay type: functional; summary of the method: as §2
Escherichia coli [21] = assay: Antibacterial activity against Escherichia coli TOP10 harboring recombinant plasmid RTG4-S69-V49 by Etest method in presence of 4 ug/ml beta-lactamase inhibitor clavulanic acid; assay type: functional; summary of the method: as §3
Acinetobacter baumannii [22] = assay: Antimicrobial activity against Acinetobacter baumannii CIP70.10 harboring beta-lactamase RTG3 gene by […] in presence of 4 ug/ml beta-lactamase inhibitor clavulanic acid; assay type: functional
[23] = Inhibition of recombinant beta-lactamase RTG3 expressed in Escherichia coli TOP10 by benzylpenicillin hydrolysis assay
[24] = Inhibition of recombinant beta-lactamase RTG4 expressed in Escherichia coli TOP10 by benzylpenicillin hydrolysis assay
Acinetobacter baumannii [25] = assay: Antimicrobial activity against Acinetobacter baumannii by […] in presence of 4 ug/ml Tazobactam; assay type: functional; summary of the method: as §2
Acinetobacter baumannii [26] = assay: Antimicrobial activity against Acinetobacter baumannii CIP70.10 by […] in presence of 4 ug/ml Tazobactam; assay type: functional; summary of the method: as §2
Acinetobacter baumannii [27] = assay: Antimicrobial activity against Acinetobacter baumannii CIP70.10 harboring beta-lactamase RTG4 gene by […] in presence of 4 ug/ml Tazobactam; assay type: functional
Acinetobacter baumannii [28] = assay: Antimicrobial activity against Acinetobacter baumannii CIP70.10 harboring beta-lactamase RTG3 gene by […] in presence of 4 ug/ml Tazobactam; assay type: functional

SMILES | MIC (Acinetobacter baumannii [1]) [µg/mL] | MIC (Escherichia coli [2]) [µg/mL] | MIC (Acinetobacter baumannii [3]) [µg/mL] | MIC (Escherichia coli [4]) [µg/mL] | MIC (Escherichia coli [5]) [µg/mL] | MIC (Acinetobacter baumannii [6]) [µg/mL] | MIC (Acinetobacter baumannii [7]) [µg/mL] | Activity [8] [%] | MIC (Escherichia coli [9]) [µg/mL] | MIC (Escherichia coli [10]) [µg/mL] | kcat/Km [11] [M⁻¹ s⁻¹] | MIC (Escherichia coli [16]) [µg/mL] | other results
CO/N=C(\C(=O)N[C@@H]1C(=O)N2C(C(=O)[O-])=C(C[N+]3(C)CCCC3)CS[C@H]12)c1csc(N)n1 | 1 (≈ 2.08 µM) | 4 (≈ 8.32 µM) | 64 (≈ 133 µM) | 0.06 (≈ 0.125 µM) | 4 | 4 (≈ 8.32 µM) | 32 (≈ 66.6 µM) | 0.06 | 0.5 | 0.5 | 1000 | – | –
CC1(C)S[C@@H]2[C@H](NC(=O)COc3ccccc3)C(=O)N2[C@H]1C(=O)O | – | – | – | – | – | – | – | – | – | – | 2e+06 | – | –
CC1(C)S[C@@H]2[C@H](NC(=O)[C@H](N)c3ccc(O)cc3)C(=O)N2[C@H]1C(=O)O [AMOXICILLIN] | 32 (≈ 87.6 µM) | > 256 | > 256 | 512 (≈ 1400 µM) | > 256 | > 256 | > 256 | 120 | > 256 | > 256 | 2e+06 | 2 (≈ 5.47 µM) | MIC (Escherichia coli [12]): 32 µg/mL; MIC (Acinetobacter baumannii [13]): 32 µg/mL; MIC (Escherichia coli [14]): 2 µg/mL; MIC (Escherichia coli [15]): 32 µg/mL; MIC (Acinetobacter baumannii [17]): 8 µg/mL; MIC (Escherichia coli [18]): 32 µg/mL; MIC (Escherichia coli [19]): 4 µg/mL; MIC (Acinetobacter baumannii [20]): 32 µg/mL; MIC (Escherichia coli [21]): 32 µg/mL; MIC (Acinetobacter baumannii [22]): 32 µg/mL
CO/N=C(\C(=O)N[C@@H]1C(=O)N2C(C(=O)O)=C(COC(C)=O)CS[C@H]12)c1csc(N)n1 [CEFOTAXIME] | 8 (≈ 17.6 µM) | 0.25 (≈ 0.549 µM) | 16 (≈ 35.1 µM) | 0.06 (≈ 0.132 µM) | 0.25 | 8 (≈ 17.6 µM) | 16 (≈ 35.1 µM) | – | 0.25 | 0.25 | – | 0.06 (≈ 0.132 µM) | –
CO/N=C(\C(=O)N[C@@H]1C(=O)N2C(C(=O)[O-])=C(C[n+]3cccc4c3CCC4)CS[C@H]12)c1csc(N)n1 [CEFPIROME] | 2 (≈ 3.89 µM) | 1 (≈ 1.94 µM) | 64 (≈ 124 µM) | 0.06 (≈ 0.117 µM) | 1 | 2 (≈ 3.89 µM) | 32 (≈ 62.2 µM) | 0.03 | 0.25 | 0.25 | 500 | 0.06 (≈ 0.117 µM) | –
CC(C)(O/N=C(\C(=O)N[C@@H]1C(=O)N2C(C(=O)[O-])=C(C[n+]3ccccc3)CS[C@H]12)c1csc(N)n1)C(=O)O [CEFTAZIDIME] | 2 (≈ 3.66 µM) | 1 (≈ 1.83 µM) | 16 (≈ 29.3 µM) | 0.12 (≈ 0.22 µM) | 1 | 4 (≈ 7.32 µM) | 8 (≈ 14.6 µM) | – | 0.5 | 0.5 | – | 0.12 (≈ 0.22 µM) | –
CO/N=C(\C(=O)N[C@@H]1C(=O)N2C(C(=O)O)=C(COC(N)=O)CS[C@H]12)c1ccco1 [CEFUROXIME] | – | 4 (≈ 9.43 µM) | – | 2 (≈ 4.71 µM) | 2 | – | – | – | 2 | 2 | – | 2 (≈ 4.71 µM) | –
CC(=O)OCC1=C(C(=O)O)N2C(=O)[C@@H](NC(=O)Cc3cccs3)[C@H]2SC1 [CEPHALOTHIN] | – | 64 (≈ 161 µM) | – | 4 (≈ 10.1 µM) | 64 | – | – | 0.04 | 8 | 8 | 6000 | 4 (≈ 10.1 µM) | –
O=C(O)[C@H]1/C(=C/CO)O[C@@H]2CC(=O)N21 [CLAVULANIC ACID] | – | – | – | – | – | – | – | – | – | – | – | – | IC50 [23]: 100 nM; IC50 [24]: 70 nM
C[C@@H](O)[C@H]1C(=O)N2C(C(=O)O)=C(SCCNC=N)C[C@H]12 [IMIPENEM ANHYDROUS] | 0.25 (≈ 0.835 µM) | – | 0.25 (≈ 0.835 µM) | – | – | 0.25 (≈ 0.835 µM) | 0.25 (≈ 0.835 µM) | – | – | – | – | – | –
CCN1CCN(C(=O)N[C@@H](C(=O)N[C@@H]2C(=O)N3[C@@H]2SC(C)(C)[C@@H]3C(=O)O)c2ccccc2)C(=O)C1=O [PIPERACILLIN] | 16 (≈ 30.9 µM) | > 256 | > 256 | 32 (≈ 61.8 µM) | > 256 | > 256 | > 256 | 35 | > 256 | > 256 | 500000 | 1 (≈ 1.93 µM) | MIC (Acinetobacter baumannii [25]): > 256 µg/mL; MIC (Acinetobacter baumannii [26]): 4 µg/mL; MIC (Acinetobacter baumannii [27]): > 256 µg/mL; MIC (Acinetobacter baumannii [28]): 128 µg/mL
CC1(C)[C@H](C(=O)O)N2C(=O)C[C@H]2S1(=O)=O [SULBACTAM] | – | – | – | – | – | – | – | – | – | – | – | – | IC50 [23]: 200 nM; IC50 [24]: 1500 nM
C[C@]1(Cn2ccnn2)[C@H](C(=O)O)N2C(=O)C[C@H]2S1(=O)=O [TAZOBACTAM] | – | – | – | – | – | – | – | – | – | – | – | – | IC50 [23]: 100 nM; IC50 [24]: 350 nM
CC1(C)S[C@@H]2[C@H](NC(=O)[C@H](C(=O)O)c3ccsc3)C(=O)N2[C@H]1C(=O)O [TICARCILLIN] | 8 (≈ 20.8 µM) | – | > 256 | – | – | > 256 | > 256 | 100 | – | – | 1.5e+06 | – | MIC (Escherichia coli [12]): > 256 µg/mL; MIC (Acinetobacter baumannii [13]): > 256 µg/mL; MIC (Escherichia coli [14]): 2 µg/mL; MIC (Escherichia coli [15]): > 256 µg/mL; MIC (Acinetobacter baumannii [17]): 8 µg/mL; MIC (Escherichia coli [18]): > 256 µg/mL; MIC (Escherichia coli [19]): 16 µg/mL; MIC (Acinetobacter baumannii [20]): > 256 µg/mL; MIC (Escherichia coli [21]): > 256 µg/mL; MIC (Acinetobacter baumannii [22]): > 256 µg/mL
